# High-throughput results: PubChem, Johns Hopkins Ion Channel Center
# RGS4 pot: RGS4 potentiators or activators, primary screen, cell-based, HEK293 M3R inducible RGS4, calcium flux. carbachol calcium flux Fluo4; active compounds read low. AID 463111, 2010. B-score at 10 µM. hit rate 0.92% among 310,000;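 active = B-score of the integrated calcium signal more than 4 SD below the library mean, with starting fluorescence not abnormally high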;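 also: negative B-score means reduced calcium response which marks RGS4 activation or potentiation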
#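 Also added: carbachol at ECmax as muscarinic agonist stimulus; Assay system: HEK293 cells with stable M3R and inducible RGS4; Timing: overnight RGS4 induction, 30 min dye load 37 °C, 20 min compound RT; Measured by: Fluo4-AM (2 µM) calcium-flux fluorescence, kinetic read.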
# RGS4 inh: RGS4 inhibitors, primary screen, cell-based, HEK293 M3R inducible RGS4, calcium flux | B-score at 10 µM | Fluo-4 calcium flux; active compounds read high; triggered by carbachol at its EC20 | hit rate 0.45% among 310,000;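 active = B-score, a plate-corrected calcium signal, over three deviations above library mean, with baseline fluorescence within five deviations of library mean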;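 also: RGS4 expression induced by doxycycline in cells with stable M3 receptor; B-score is computed from the integrated fluorescence ratio over baseline after carbachol; higher B-score means a larger calcium signal and so more RGS4 inhibition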
# Target sequence (P49798 whole entry, looked up): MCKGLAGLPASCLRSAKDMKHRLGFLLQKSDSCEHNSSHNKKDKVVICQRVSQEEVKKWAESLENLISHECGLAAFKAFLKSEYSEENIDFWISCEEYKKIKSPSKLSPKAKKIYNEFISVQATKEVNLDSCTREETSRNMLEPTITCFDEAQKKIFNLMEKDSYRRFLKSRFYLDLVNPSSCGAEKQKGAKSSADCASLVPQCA
# MrgX1 ag: agonists of human MrgX1 receptor, primary screen, HEK293 cells, Fluo-4 calcium flux | Mas-related G-protein coupled receptor member X1 (Homo sapiens), Q96LB2 | Fluo-4 calcium fluorescence, agonist mode; active compounds read high | B-score at 10 µM | hit rate 0.44% among 310,000 | AID 588627, 2011;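 active = calcium response B-score plate-corrected fluorescence ratio at least 3 library SD, with starting fluorescence B-score inside 5 SD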
# Target sequence (Q96LB2 whole entry, looked up): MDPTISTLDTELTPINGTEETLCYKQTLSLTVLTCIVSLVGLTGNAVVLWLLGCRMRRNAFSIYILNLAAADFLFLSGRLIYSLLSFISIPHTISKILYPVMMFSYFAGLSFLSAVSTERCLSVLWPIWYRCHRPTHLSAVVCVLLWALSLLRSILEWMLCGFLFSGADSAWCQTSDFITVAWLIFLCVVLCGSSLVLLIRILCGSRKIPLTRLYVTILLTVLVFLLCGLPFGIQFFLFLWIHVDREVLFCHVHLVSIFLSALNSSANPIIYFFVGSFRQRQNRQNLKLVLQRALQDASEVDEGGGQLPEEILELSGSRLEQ
#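 Material – MrgX1-expressing HEK293 cells · Input – 15,000 cells seeded per well · Dosing – compound as first of three additions · Times – overnight seeding, then 1 h dark dye loading · Measured by – kinetic Fluo-4 NW fluorescence of intracellular calcium · Read-out – B-scored fluorescence response ratio · Benchmarks – positive and negative control wells on each plate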
# MrgX1 PAM: positive allosteric modulators of MrgX1, primary screen, HEK293 cells, Fluo-4 calcium flux | Mas-related G-protein coupled receptor member X1 (Homo sapiens), Q96LB2 | hit rate 0.63% among 310,000 | B-score at 10 µM | FDSS; active compounds read high;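 active = plate-corrected calcium response at least 3 library SD above typical, normal starting fluorescence, not activating the receptor alone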;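 also: compound read alongside a low EC10 to EC30 dose of BAM8-22 agonist; peak minus trough fluorescence over baseline measured at the second addition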
# MrgX1 antagonist: antagonists of human MrgX1 receptor, primary screen, HEK293 cells, Fluo-4 calcium flux. B-score at 10 µM. hit rate 1.3% among 310,000. BAM8-22 antagonism; active compounds read low. Mas-related G-protein coupled receptor member X1 (Homo sapiens), Q96LB2. AID 588676, 2011;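 active = calcium-response B-score plate-corrected more than 3 library SD below zero, starting fluorescence within 5 deviations, no agonist response on first addition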;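 also: peak minus trough fluorescence over baseline after final BAM8-22 challenge near maximal dose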
# RGS4 block valid: enhanced carbachol calcium response, M3R/RGS4 cells, RGS4 inhibitor project, cell-based, validation screen, HEK293 M3R/RGS4, calcium flux. shares compounds with RGS4 inh. carbachol calcium Fluo-4 fluorescence; carbachol added at its EC20; 0 = buffer wells, 100 = carbachol control. calcium response, % at 10 µM. hit rate 65% among 1,700;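 active = duplicate-averaged calcium response above the buffer-only control mean plus 5 SD of those controls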;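 also: integrated fluorescence ratio F max minus min over baseline F0; higher response in RGS4-induced cells means RGS4 inhibition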
# RGS4 uninduced: carbachol calcium response in non-induced M3R cells, confirmation, counter-screen for RGS4 inhibitor project, cell-based, HEK293 M3R; shares compounds with RGS4 inh; carbachol calcium Fluo-4; submaximal (EC20) carbachol stimulus; buffer wells 0%, carbachol control wells 100%; activity (percent), % at 10 µM; hit rate 20% among 1,900; AID 493000, 2010; call rule not given here;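 also: RGS4 induction absent so cells express M3R without RGS4; higher means more calcium signal and flags a non-specific hit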
# RGS4 inh ctr2: second counter-screen for RGS4 inhibitors: non-induced cells without carbachol; shares compounds with RGS4 inh; HEK293 M3R/RGS4 non-induced, Fluo-4 calcium, no carbachol; normalised: buffer wells 0%, carbachol wells 100%; calcium response (agonist-mode artifact), % at 10 µM; hit rate 22% among 1,900;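 active = duplicate-averaged calcium rise in uninduced cells above buffer wells' mean plus 5 SD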
# An asterisk follows results filed as active; i = inactive; x = not tested or not shown. A selection: hits, their analogues and other compounds. The true share with any hit is near 3.5%.
SMILES,RGS4 pot,RGS4 inh,MrgX1 ag,MrgX1 PAM,MrgX1 antagonist,RGS4 block valid,RGS4 uninduced,RGS4 inh ctr2
Cn1ccc(C(=O)Nc2ccc(Br)cc2Br)n1,i,i,i,i,i,x,x,x
CC(=O)NCCn1c(SCC(=O)NCCC2=CCCCC2)nc2ccccc2c1=O,i,i,i,i,i,x,x,x
Cc1nc(CNC(=O)CC2C(=O)NCCN2Cc2cccc(Oc3ccccc3)c2)cs1 (stereo not given),i,i,i,i,i,x,x,x
O=C(NCCCN1CCOCC1)c1ccccc1N1C(=O)[C@@H]2Cc3c([nH]c4ccccc34)C(c3ccc(F)cc3)N2C1=O (stereo not given in full),i,i,i,i,i,x,x,x
COc1cccc(-c2nc(C=O)cs2)c1,i,5.03*,i,i,i,5.0%*,i,i
COc1ccc(OC)c(S(=O)(=O)N2CCCC(C(=O)N3CCCC3)C2)c1 (stereo not given),i,i,i,i,i,i,i,i
CC(=O)Nc1ccc(-c2nnc(SCC(=O)Nc3ccc4c(c3)oc3ccccc34)n2C)cc1,i,i,i,i,i,x,i,16.0%*
Cc1sc(NC(=O)c2oc3ccccc3c2C)c(C#N)c1C,i,i,i,i,i,x,x,x
O=C(/C=C/c1cccc(O)c1)c1cccnc1,i,5.76*,i,i,i,8.5%*,i,10.5%*
COCCCn1cnc2c(c1=O)c1nc3ccccc3nc1n2-c1ccc(C)cc1,i,i,i,i,i,x,x,x
CC1C(=O)N2CCCc3cc(NC(=O)C(=O)NCCCc4ccccc4)cc1c32 (stereo not given),i,i,i,i,i,x,x,x
CC(=O)Nc1cccc(NC(=O)CSc2ncc(C(=O)Nc3ccc(F)cc3)c(=O)n2C)c1,i,i,i,i,i,i,i,i
COc1ccc(CNCc2cccc(Oc3ccccc3)c2)cc1,i,i,i,i,i,x,x,x
COc1cc(C2(c3ccc(O)c(OC)c3)C(=O)Nc3c(Br)cc(Br)cc32)ccc1O,i,i,i,i,i,x,i,34.5%*
O=C(Cn1ccc(C(F)(F)F)n1)N=Nc1c(O)[nH]c2ccc(Br)cc12,i,4.74*,i,i,i,32.5%*,i,i
COc1ccc(C2Cc3ccccc3C(=O)O2)cc1 (stereo not given),i,i,i,i,i,x,x,x
CCN(CC)CCNc1ccnc2cc(Cl)ccc12,i,i,i,i,i,x,x,x
CCCN(C1CCS(=O)(=O)C1)S(=O)(=O)c1ccc(F)cc1 (stereo not given),i,i,i,i,i,x,x,x
O=C(/C=C/c1ccc2c(c1)OCO2)N1CCN(c2n[nH]c(=O)[nH]c2=O)CC1,i,i,i,i,i,x,x,x
CC(=O)N1c2ccc(S(=O)(=O)N(C)CC(=O)NC3CCCC3)cc2CC1C (stereo not given),i,i,i,i,i,x,x,x
COc1ccc(C(=O)Nc2ccccc2[N+](=O)[O-])cc1S(=O)(=O)N1CCOCC1,i,i,i,i,i,x,x,x
CCN(CC1CCCO1)C(=O)CCc1nnc(CCc2ccccc2OC)o1 (stereo not given),i,i,i,i,i,x,x,x
Cc1noc(/C=C/c2cccnc2)c1[N+](=O)[O-],i,5.7*,i,i,i,18.5%*,i,i
CCCn1c(C(C)Nc2nc(-c3ccc(Cl)c([N+](=O)[O-])c3)cs2)nc2ccccc21 (stereo not given),i,8.01*,i,i,i,16.5%*,i,i
COc1cc2[nH]c3c(N4CCC(C(N)=O)CC4)ncnc3c2cc1OC,i,5.69*,i,i,i,i,i,i
SMILES,RGS4 pot,RGS4 inh,MrgX1 ag,MrgX1 PAM,MrgX1 antagonist,RGS4 block valid,RGS4 uninduced,RGS4 inh ctr2
CCCOc1ccc(C(=O)N/N=C/c2c[nH]c3ccc(Br)cc23)cc1,i,i,i,i,i,x,x,x
Cc1ccc2[nH]c(O)c(N=NC(=O)C3CC3c3ccccc3)c2c1Br (stereo not given),i,i,i,i,i,x,x,x
Cc1c(C(=O)C(=O)NCCCn2ccnc2)c2ccccc2n1C,i,i,i,i,i,x,x,x
CN1C(=O)/C(=C\c2ccncc2)SC1=Nc1ccccc1,i,6.32*,i,i,i,40.0%*,55.5%*,i
COCCCNC(=S)N(CCO)Cc1cc2cc3c(cc2[nH]c1=O)OCCO3,i,5.15*,i,i,i,i,i,i
O=C(C1=C(O)C(=O)N(Cc2ccco2)C1c1cccc(O)c1)c1ccco1 (stereo not given),i,4.67*,i,i,i,5.5%*,i,i
CCOc1ccc2[nH]c(SCC(=O)OC)c([N+](=O)[O-])c2c1,i,7.64*,i,i,-4.77*,18.5%*,i,49.0%*
CCOC(=O)C1=C(C)Nc2nc(=S)[nH]n2C1c1ccc(Cl)cc1 (stereo not given),i,9.22*,x,x,x,14.5%*,35.0%*,18.0%*
CC1CN(/C=C/C=O)C(C)CC1OC(=O)c1ccccc1 (stereo not given),i,i,i,i,i,x,x,x
CCOCCCNC(=O)/C(C#N)=C/c1cc(OC)c(O)c([N+](=O)[O-])c1,i,i,i,i,i,x,x,x
COc1ccc(OC)c(S(=O)(=O)N2CCCC(C(=O)N3CCCCCC3)C2)c1 (stereo not given),i,i,i,i,i,i,i,13.5%*
CC(C)[C@H](NC(=O)C1CC(=O)N(c2ccc3c(c2)OCO3)C1)C(=O)NC1CCCC1 (stereo not given in full),i,i,i,i,i,x,x,x
O=C(/C=C/c1cccnc1)c1ccc(F)c(F)c1,i,20.9*,i,i,i,27.0%*,46.0%*,i
